Measured values published in ChEMBL document CHEMBL4689842, “EUbOPEN Chemogenomics Library wave 1” (2021).
“And” between values parts separate entries of the source, which are not always exact repeats. Equal entries are not always repeated.

Test system: Fibroblast
Assay: Multiplex assay against human fibroblast
Type: toxicity, cell-based
How it was run: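 Live cells were stained at seeding with Hoechst33342, BioTracker Green Microtubule Cytoskeleton Dye, MitoTracker Red and Annexin V Alexa Fluor 680, then imaged on a CQ1 microscope at 37°C and 5% CO2 after compound addition. CellPathfinder machine-learning gating split cells into Hoechst high-intensity objects or normal cells. Normal cells were split into healthy, pyknosed or fragmented nuclei, and pyknosed cells into mitotic or apoptotic. Tubulin, mitochondrial-mass and membrane-permeability phenotypes are per cents of healthy-nucleus cells.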

[1] = 12 h, 1 µM, compound concentration 1 uM, replicate 1
[2] = 12 h, 1 µM, compound concentration 1 uM, replicate 2
[3] = 12 h, 10 µM, compound concentration 10 uM, replicate 1
[4] = 12 h, 10 µM, compound concentration 10 uM, replicate 2
[5] = 24 h, 1 µM, compound concentration 1 uM, replicate 1
[6] = 24 h, 1 µM, compound concentration 1 uM, replicate 2
[7] = 24 h, 10 µM, compound concentration 10 uM, replicate 1
[8] = 24 h, 10 µM, compound concentration 10 uM, replicate 2

Which results are given for CCC1=C[C@@H]2C[N@](C1)Cc1c([nH]c3ccccc13)[C@@](C(=O)OC)(c1cc3c(cc1OC)N(C)[C@H]1[C@@](O)(C(=O)OC)[C@H](OC(C)=O)[C@]4(CC)C=CCN5CC[C@]31[C@@H]54)C2.O=C(O)C(O)C(O)C(=O)O.O=C(O)C(O)C(O)C(=O)O [VINORELBINE TARTRATE]?
Population Apoptotic (%) [1]: 63% and 65%; Population Fragmented Nuclei (%) [1]: 27% and 51%; Population Healthy Nuclei (%) [1]: 48% and 34%; Population Hoechst High Intensity Objects (%) [1]: 16% and 26%; Population Mitochondria Different-Phenotype (%) [1]: 14% and 9%; Population Mitotic Cells (%) [1]: 36% and 34%; Population Normal (%) [1]: 83% and 73%; Population Pyknosed Nuclei (%) [1]: 23% and 14%; Population Tubulin-Different-Phenotype (%) [1]: 8% and 4%; Total Cell Count [1]: 151 and 452; Population Apoptotic (%) [2]: 100% and 80%; Population Fragmented Nuclei (%) [2]: 79% and 75%; Population Healthy Nuclei (%) [2]: 18% and 15%; Population Hoechst High Intensity Objects (%) [2]: 44% and 38%; Population Membrane Permeable-Phenotype (%) [2]: 22% and 0%; Population Mitochondria Different-Phenotype (%) [2]: 0%; Population Mitotic Cells (%) [2]: 0% and 20%; Population Normal (%) [2]: 55% and 61%; Total Cell Count [2]: 86 and 94; Population Apoptotic (%) [3]: 67% and 68%; Population Fragmented Nuclei (%) [3]: 46% and 27%; Population Healthy Nuclei (%) [3]: 39% and 50%; Population Hoechst High Intensity Objects (%) [3]: 18%; Population Membrane Permeable-Phenotype (%) [3]: 6% and 4%; Population Mitochondria Different-Phenotype (%) [3]: 13% and 6%; Population Mitotic Cells (%) [3]: 32% and 31%; Population Normal (%) [3]: 81%; Population Pyknosed Nuclei (%) [3]: 13% and 22%; Population Tubulin-Different-Phenotype (%) [3]: 3%; Total Cell Count [3]: 353 and 227; Population Apoptotic (%) [4]: 50% and 60%; Population Fragmented Nuclei (%) [4]: 59% and 69%; Population Healthy Nuclei (%) [4]: 31% and 24%; Population Hoechst High Intensity Objects (%) [4]: 32% and 26%; Population Membrane Permeable-Phenotype (%) [4]: 17% and 0%; Population Mitochondria Different-Phenotype (%) [4]: 17% and 10%; Population Mitotic Cells (%) [4]: 50% and 40%; Population Normal (%) [4]: 67% and 73%; Population Pyknosed Nuclei (%) [4]: 8% and 6%; Population Tubulin-Different-Phenotype (%) [4]: 13% and 0%; Total Cell Count [4]: 107 and 111; Population Apoptotic (%) [5]: 73% and 63%; Population Fragmented Nuclei (%) [5]: 54% and 33%; Population Healthy Nuclei (%) [5]: 31% and 50%; Population Hoechst High Intensity Objects (%) [5]: 25% and 18%; Population Mitochondria Different-Phenotype (%) [5]: 8% and 7%; Population Mitotic Cells (%) [5]: 26% and 36%; Population Normal (%) [5]: 74% and 81%; Population Pyknosed Nuclei (%) [5]: 13% and 16%; Population Tubulin-Different-Phenotype (%) [5]: 4% and 3%; Population Fragmented Nuclei (%) [6]: 76% and 77%; Population Healthy Nuclei (%) [6]: 20% and 15%; Population Hoechst High Intensity Objects (%) [6]: 44% and 34%; Population Mitochondria Different-Phenotype (%) [6]: 22% and 9%; Population Mitotic Cells (%) [6]: 100% and 40%; Population Normal (%) [6]: 55% and 65%; Population Pyknosed Nuclei (%) [6]: 2% and 6%; Population Tubulin-Different-Phenotype (%) [6]: 22% and 9%; Total Cell Count [6]: 77 and 110; Population Apoptotic (%) [7]: 77% and 75%; Population Fragmented Nuclei (%) [7]: 48% and 27%; Population Healthy Nuclei (%) [7]: 35% and 54%; Population Hoechst High Intensity Objects (%) [7]: 26% and 19%; Population Membrane Permeable-Phenotype (%) [7]: 5% and 4%; Population Mitochondria Different-Phenotype (%) [7]: 9% and 2%; Population Mitotic Cells (%) [7]: 22% and 25%; Population Normal (%) [7]: 73% and 80%; Population Pyknosed Nuclei (%) [7]: 15% and 18%; Population Tubulin-Different-Phenotype (%) [7]: 3% and 1%; Total Cell Count [7]: 394 and 248; Population Fragmented Nuclei (%) [8]: 60% and 80%; Population Healthy Nuclei (%) [8]: 31% and 17%; Population Hoechst High Intensity Objects (%) [8]: 37% and 27%; Population Membrane Permeable-Phenotype (%) [8]: 10% and 0%; Population Mitochondria Different-Phenotype (%) [8]: 10% and 0%; Population Normal (%) [8]: 62% and 72%; Population Tubulin-Different-Phenotype (%) [8]: 0%; Total Cell Count [8]: 103 and 151

What does the source list for Cc1cc(C)c(-n2ccn3nc(-c4cccnc4)cc23)cc1NC(=O)c1cc(C#N)cc(S(F)(F)(F)(F)F)c1 [BAY-826]?
Population Apoptotic (%) [1]: 67% and 71%; Population Fragmented Nuclei (%) [1]: 37% and 21%; Population Healthy Nuclei (%) [1]: 48% and 63%; Population Hoechst High Intensity Objects (%) [1]: 11% and 19%; Population Mitochondria Different-Phenotype (%) [1]: 3% and 8%; Population Mitotic Cells (%) [1]: 32% and 28%; Population Normal (%) [1]: 88% and 80%; Population Pyknosed Nuclei (%) [1]: 14% and 15%; Total Cell Count [1]: 241 and 313; Population Apoptotic (%) [2]: 50% and 91%; Population Fragmented Nuclei (%) [2]: 55% and 58%; Population Healthy Nuclei (%) [2]: 37% and 19%; Population Hoechst High Intensity Objects (%) [2]: 23% and 34%; Population Membrane Permeable-Phenotype (%) [2]: 20% and 36%; Population Normal (%) [2]: 76% and 65%; Population Pyknosed Nuclei (%) [2]: 7% and 21%; Population Tubulin-Different-Phenotype (%) [2]: 30% and 54%; Total Cell Count [2]: 71 and 85; Population Apoptotic (%) [5]: 52% and 37%; Population Fragmented Nuclei (%) [5]: 23% and 21%; Population Healthy Nuclei (%) [5]: 54% and 63%; Population Hoechst High Intensity Objects (%) [5]: 12% and 18%; Population Mitochondria Different-Phenotype (%) [5]: 8% and 4%; Population Mitotic Cells (%) [5]: 47% and 62%; Population Normal (%) [5]: 87% and 81%; Population Pyknosed Nuclei (%) [5]: 21% and 14%; Total Cell Count [5]: 231 and 326; Population Fragmented Nuclei (%) [6]: 54% and 59%; Population Healthy Nuclei (%) [6]: 35% and 19%; Population Hoechst High Intensity Objects (%) [6]: 36% and 28%; Population Normal (%) [6]: 64% and 71%; Population Pyknosed Nuclei (%) [6]: 10% and 20%; Population Tubulin-Different-Phenotype (%) [6]: 29% and 58%; Total Cell Count [6]: 75 and 87
